What all share (format): functional
For test [1], the system named is Radical scavenging activity. The test can be described thus: Antioxidant activity assessed as DPPH radical scavenging activity after 20 min. In short, it runs like this:
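Percent antiradical activity = (1 − sample/blank absorbance)×100; IC25 from logarithmic regression over 5–6 concentrations; highest concentration tested 400 µM.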
(DPPH is a stable violet radical that fades when it is reduced.)

The nature of test [2]: Antioxidant activity assessed as inhibition of superoxide production by xanthine/xanthine oxidase method. In short, it runs like this: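 Superoxide generated from 500 µM xanthine with 3.75 mU/mL xanthine oxidase in 0.1 M phosphate buffer pH 7.5, detected as reduction of 500 µM NBT to monoformazan at 560 nm, 25°C, as rate of absorbance change. IC25 from rate versus log concentration, 5–7 concentrations, top concentration 50 µM.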

A short description of test [3]: Antioxidant activity in BALB/c mouse BM cells assessed as inhibition of ROS production. As to conditions: Bone marrow cell. In short, it runs like this:
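Whole bone marrow cells flushed from tibias and femurs with phenol red-free HBSS pH 7.4, strained through 70 µm, 1 × 10^6 cells/mL. L-012 (40 µM final) and horseradish peroxidase (8 µg/ml final) added; cells mixed with compound from DMSO stock (1% DMSO final). Luminescence read 60 min every 2 min at 37°C; area under curve gives total signal; IC25 from % inhibition versus log concentration, 5–7 concentrations.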

The structures appear in SMILES notation. Active and inactive are the calls of the source. The rule behind the calls is not given here.

As a reminder, the IC25 is the concentration needed for an effect of 25%. On to `O=c1c(O)c(-c2ccc(O)c(O)c2)oc2ccccc12`, for which the IC25 turned out to be 0.7 µM in test [1], 0.68 µM in test [2] and 1.75 µM in test [3].

Consider `O=c1cc(-c2cccc(O)c2)oc2c(O)c(O)ccc12`, for which the IC25 was determined as 2.7 µM in test [1], 2.4 µM in test [2] and 0.8 µM in test [3].

`COc1cccc2oc(-c3ccc(O)cc3)cc(=O)c12`: the outcome in test [1] and in test [2] was inactive. Also, in test [3], the IC25 came to 1270 µM.

In the case of `O=c1cc(-c2ccccc2O)oc2cc(O)cc(O)c12`, the result in test [1] and in test [2] was inactive. Moreover, the IC25 in test [3] is 5.7 µM.

`COc1c(-c2ccccc2)oc2cc(O)ccc2c1=O`: the result in test [1] and in test [2] was inactive. Also, in test [3], the IC25 turned out to be 1050 µM.

For the molecule `COc1ccc2c(=O)cc(-c3ccccc3)oc2c1O`, the outcome in test [1] and in test [2] was inactive. Also, in test [3], the IC25 turned out to be 3.1 µM.

For `O=c1cc(-c2ccccc2O)oc2c(O)c(O)ccc12`, the IC25 in test [1] is 2.1 µM; in test [2] it was 1.2 µM; in test [3] it was 0.52 µM.

In the case of `COc1ccccc1-c1oc2ccccc2c(=O)c1O`, in test [1], the outcome was inactive. For the same molecule, the IC25 in test [3] was determined as 49 µM.

For the molecule `COc1cc([C@@H]2Oc3cc([C@@H]4Oc5cc(O)cc(O)c5C(=O)[C@H]4O)ccc3O[C@H]2CO)ccc1O`, the IC25 stood at 61.4 µM in test [1], 7.7 µM in test [2] and 140 µM in test [3].

With `COc1cc(-c2cc(=O)c3ccccc3o2)ccc1O`, the outcome in test [1] and in test [2] was inactive. The IC25 in test [3] stood at 14.5 µM.

In the case of `COc1ccc(-c2cc(=O)c3c(O)cc(O[C@@H]4O[C@H](CO[C@@H]5O[C@@H](C)[C@H](O)[C@@H](O)[C@H]5O)[C@@H](O)[C@H](O)[C@H]4O)cc3o2)cc1O`, the outcome in test [1] and in test [2] was inactive.

As to `COc1ccc(-c2oc3ccc(C)cc3c(=O)c2O)cc1OC`, the IC25 in test [1] came to 89 µM.

Take `COc1ccc(C2CC(=O)c3c(O)cc(O[C@@H]4O[C@H](CO[C@@H]5O[C@@H](C)[C@H](O)[C@@H](O)[C@H]5O)[C@@H](O)[C@H](O)[C@H]4O)cc3O2)cc1O` (stereo not given in full): the outcome in test [1] and in test [2] was inactive.

In the case of `C[C@@H]1O[C@@H](OC[C@H]2O[C@@H](Oc3c(-c4ccc(O)c(O)c4)oc4cc(O)cc(O)c4c3=O)[C@H](O)[C@@H](O)[C@@H]2O)[C@H](O)[C@H](O)[C@H]1O`, the IC25 in test [1] came to 12.2 µM; in test [2], 4.5 µM.

Consider `O=c1c(O)c(-c2ccc(O)cc2)oc2ccc(O)cc12`, for which, in test [1], the IC25 was 4.5 µM.

Take `O=c1cc(-c2ccc(O)c(O)c2)oc2cccc(O)c12`: the IC25 in test [1] was 1.5 µM.

For `O=c1cc(-c2cccc(O)c2O)oc2ccccc12`, the IC25 in test [1] is 0.5 µM.

For `O=C1CC(c2ccccc2O)Oc2ccccc21` (stereo not given) [2'-HYDROXY-FLAVANONE], the outcome in test [1] and in test [2] was inactive. In addition, the IC25 in test [3] amounted to 5620 µM.

With `COc1c(-c2ccc(O)c(O)c2)oc2cc(O)cc(O)c2c1=O` [3-O-METHYLQUERCETIN], the IC25 in test [1] was determined as 5.9 µM; in test [2], 3.6 µM; in test [3] it was 58 µM.

Consider `O=C1CC(c2ccc(O)cc2)Oc2ccccc21` (stereo not given) [4'-HYDROXY-FLAVANONE], for which the result in test [1] and in test [2] was inactive. Further, the IC25 in test [3] came to 3300 µM.

In the case of `COc1ccc(-c2cc(=O)c3c(O)cc(O)cc3o2)cc1` [ACACETIN], the outcome in test [1] was inactive. Moreover, the IC25 in test [2] came out at 16.3 µM; in test [3] it was 1180 µM.

On to `O=c1cc(-c2ccc(O)cc2)oc2cc(O)cc(O)c12` [APIGENIN], for which the result in test [1] and in test [2] was inactive. The IC25 in test [3] was determined as 113 µM.

Regarding `CN1CCc2cccc3c2[C@H]1Cc1ccc(O)c(O)c1-3` [APOMORPHINE], the IC25 in test [2] was 16.2 µM.

As to `O=c1cc(-c2ccccc2)oc2cc(O)c(O)c(O)c12` [BAICALEIN], the IC25 is 1.5 µM in test [1], 2.6 µM in test [2] and 10.4 µM in test [3].

On to `COc1ccc(-c2coc3cc(O)cc(O)c3c2=O)cc1` [BIOCHANIN], for which the result in test [1] and in test [2] was inactive. Moreover, the IC25 in test [3] is 33 µM.

With `O=c1cc(-c2ccccc2)oc2cc(O)cc(O)c12` [CHRYSIN], the result in test [1] and in test [2] was inactive. Further, the IC25 in test [3] amounted to 4480 µM.

`Oc1cc(O)c2c(c1)O[C@H](c1ccc(O)c(O)c1)[C@@H](O)C2` [CIANIDANOL]: the IC25 worked out at 33.3 µM in test [1], 45.8 µM in test [2] and 168 µM in test [3].

On to `O=c1c(O)c(-c2ccc(O)c(O)c2)oc2cc(O)ccc12` [FISETIN], for which the IC25 in test [1] was determined as 7.9 µM; in test [2] it was 2.7 µM; in test [3] it was 31 µM.

For the molecule `O=c1c(O)c(-c2ccccc2)oc2cc(O)cc(O)c12` [GALANGIN], the figures for the IC25 in test [1] and in test [3] were 86.4 µM and 4.3 µM, respectively. In test [2], the outcome was inactive.

Regarding `COc1ccc([C@@H]2CC(=O)c3c(O)cc(O)cc3O2)cc1O` [HESPERETIN], the values for the IC25 in test [1] and in test [3] were 83 µM and 647 µM, respectively. Moreover, in test [2], the outcome was inactive.

`O=c1c(O)c(-c2ccc(O)cc2)oc2cc(O)cc(O)c12` [KAEMPFEROL]: the IC25 in test [1] was 22.6 µM; in test [3], 4 µM. The outcome in test [2] was inactive.

With `O=c1cc(-c2ccc(O)c(O)c2)oc2cc(O)cc(O)c12` [LUTEOLIN], the IC25 in test [1] is 12.1 µM; in test [2] it was 6.9 µM; in test [3], 13.7 µM.

With `O=c1c(O)c(-c2cc(O)c(O)c(O)c2)oc2cc(O)cc(O)c12` [MYRICETIN], the IC25 in test [1] was 41.8 µM; in test [2], 6.8 µM; in test [3], 5.2 µM.

For `O=C1C[C@@H](c2ccc(O)cc2)Oc2cc(O)cc(O)c21` [NARINGENIN], the outcome in test [1] and in test [2] was inactive. Moreover, the IC25 in test [3] was found to be 551 µM.

Take `O=C(CCc1ccc(O)cc1)c1c(O)cc(O)cc1O` [PHLORETIN]: the outcome in test [1] and in test [2] was inactive. For the same molecule, the IC25 in test [3] was determined as 300 µM.

With `O=c1c(O)c(-c2ccc(O)c(O)c2)oc2cc(O)cc(O)c12` [QUERCETIN], the IC25 in test [1] came to 8.1 µM; in test [2], 3 µM; in test [3] it was 3.5 µM.

For `O=c1c(O)c(-c2ccc(O)cc2)oc2cc(O)ccc12` [RESOKAEMPFEROL], the IC25 in test [1] was 4.1 µM; in test [2] it was 48 µM; in test [3], 23 µM.

Regarding `Oc1ccc(/C=C/c2cc(O)cc(O)c2)cc1` [RESVERATROL], the IC25 in test [1] stood at 349 µM; in test [3], 70 µM. Moreover, the result in test [2] was inactive.

For `C[C@@H]1O[C@@H](O[C@H]2[C@H](Oc3cc(O)c4c(=O)cc(-c5ccc(O)cc5)oc4c3)O[C@H](CO)[C@@H](O)[C@@H]2O)[C@H](O)[C@H](O)[C@H]1O` [RHOIFOLIN], the IC25 is 7.2 µM in test [2] and 201 µM in test [3].

Regarding `COc1cc(O)c2c(=O)cc(-c3ccccc3)oc2c1` [TECHTOCHRYSIN], the outcome in test [1] and in test [2] was inactive. Besides, the IC25 in test [3] came out at 160 µM.

(Values after ChEMBL document CHEMBL1146339, “Improved quantitative structure-activity relationship models to predict antioxidant activity of flavonoids in chemical, enzymatic, and cellular systems” (Bioorg Med Chem, 2007).)
